Results taken from PMC3424002 (ACS medicinal chemistry letters, 2012).
“Also recorded” adds a separate entry of the source.

Assays:
[1] = target: rat mGluR5 (Rattus norvegicus, UniProt P31424); type: cell-based; conditions: for effect on IP1 levels / accumulation: in the absence of QA (agonist)
[2] = system: mice; experiment: Novel open-field test; type: in vivo, mouse; conditions: for locomotor activity / amount of time spent in the center of the novel open-field: i.p. 15 minutes prior to testing; for locomotor activity: Figure 3A; for amount of time spent in the center of the novel open-field: Figure 3B
Outline: (§1)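 Mice received test compound by ip injection 15 min before testing, with each compound compared against its own within-group vehicle cohort. Compounds were suspended in 2% ethanol, 10% Tween 80 and water; one reference NAM was instead dissolved in saline. Prototypical mGluR5 NAMs served as positive controls. There were 10–12 mice per dose, and data are means ± SEM analysed by one-way ANOVA with Bonferroni post hoc test.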

[3] = system: mice; experiment: Light-dark box test; type: in vivo, mouse; conditions: i.p. 15 minutes prior to testing; for proportion of time spent in the light compartment: Figure 3C; for number of compartment transitions: Figure 3D
Outline: as §1

[4] = system: mice; experiment: Mouse models of anxiety-like behaviors; type: in vivo; conditions: for doses giving statistically significant effects consistent with anxiolysis: i.p., open-field and light-dark box tests
[5] = system: mGluR5; conditions: 10 mg/kg, mouse brain; cited from earlier work
[6] = target: mGluR5 (Rattus norvegicus, UniProt P31424); experiment: Displacement of [3H]1; type: binding; conditions: ratio of Ki values versus 1 (MPEP)
Chain of mGluR5 (Rattus norvegicus, UniProt P31424) (P31424 21-1203): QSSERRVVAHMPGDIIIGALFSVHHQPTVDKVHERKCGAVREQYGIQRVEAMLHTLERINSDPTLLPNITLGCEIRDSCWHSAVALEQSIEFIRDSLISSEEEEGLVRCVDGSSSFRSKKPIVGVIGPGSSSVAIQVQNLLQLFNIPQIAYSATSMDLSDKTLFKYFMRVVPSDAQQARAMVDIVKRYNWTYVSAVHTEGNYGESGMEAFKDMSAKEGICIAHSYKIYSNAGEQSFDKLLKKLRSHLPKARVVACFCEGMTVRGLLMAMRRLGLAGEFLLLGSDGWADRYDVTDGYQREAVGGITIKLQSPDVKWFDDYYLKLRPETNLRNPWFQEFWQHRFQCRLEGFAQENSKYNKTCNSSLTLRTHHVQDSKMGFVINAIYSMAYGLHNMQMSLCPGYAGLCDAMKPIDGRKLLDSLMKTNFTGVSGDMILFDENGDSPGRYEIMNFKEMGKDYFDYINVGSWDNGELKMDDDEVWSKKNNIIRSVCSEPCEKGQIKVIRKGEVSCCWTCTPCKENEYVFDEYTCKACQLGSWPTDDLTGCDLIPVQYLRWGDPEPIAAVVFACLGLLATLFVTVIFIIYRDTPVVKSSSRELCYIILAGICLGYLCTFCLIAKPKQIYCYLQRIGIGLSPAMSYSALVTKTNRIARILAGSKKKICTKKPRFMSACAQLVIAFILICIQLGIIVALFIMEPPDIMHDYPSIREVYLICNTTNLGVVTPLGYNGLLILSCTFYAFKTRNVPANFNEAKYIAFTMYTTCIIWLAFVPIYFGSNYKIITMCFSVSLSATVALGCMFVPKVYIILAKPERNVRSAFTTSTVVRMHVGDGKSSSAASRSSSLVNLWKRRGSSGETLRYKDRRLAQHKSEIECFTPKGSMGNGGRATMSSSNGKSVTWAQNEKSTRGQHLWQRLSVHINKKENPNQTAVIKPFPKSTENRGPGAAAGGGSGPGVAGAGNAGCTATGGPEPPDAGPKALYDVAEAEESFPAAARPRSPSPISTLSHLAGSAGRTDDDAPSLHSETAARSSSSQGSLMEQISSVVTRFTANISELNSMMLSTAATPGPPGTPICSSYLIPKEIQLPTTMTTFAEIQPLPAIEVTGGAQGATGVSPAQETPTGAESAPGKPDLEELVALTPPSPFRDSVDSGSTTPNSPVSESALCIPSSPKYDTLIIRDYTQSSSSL

[7] = system: 63 additional receptors and ion channels; experiment: Screening in 63 additional receptors and ion channels; type: binding; conditions: 100 nM; any of 63 additional receptors and ion channels

Chain of rat mGluR5 (P31424 21-1203): as above

fold increase in mGluR5 binding affinity over compound 1 [6] | inhibition of binding at other targets [7] [%] | Structure (SMILES) | effect on IP1 levels / accumulation [1] | overall / locomotor activity at the highest tested doses [2] | locomotor activity [2] | amount of time spent in the center of the novel open-field [2] | proportion of time spent in the light compartment [3] | number of compartment transitions [3] | anxiolytic effects at the highest tested doses [4] | doses giving statistically significant effects consistent with anxiolysis [4] [mg/kg] | mGluR5 receptor occupancy [5] | effect on IP1 levels (agonist) ([1]; agonist stimulation of mGluR5)
– | – | Cc1cccc(C#Cc2ccccc2)n1 [Compound 1, 2-methyl-6-(phenylethynyl)pyridine, reference compound] | potently decreased IP1 levels from baseline; also recorded: dose-dependent inverse agonism | no corresponding loss of locomotor activity | dose-dependently increased | dose-dependently increased | dose-dependently increased | dose-dependently increased | loss of anxiolytic effects | 3 to 30 | full | –
– | – | Cc1nc(C#Cc2cccnc2)cs1 [Compound 2, 3-((2-methyl-1,3-thiazol-4-yl)ethynyl)pyridine, reference compound] | potently decreased IP1 levels from baseline; also recorded: dose-dependent inverse agonism | – | dose-dependently increased | dose-dependently increased | dose-dependently increased | dose-dependently increased | – | 10 | – | –
approximately 24 fold | < 13 | Cc1cccc(C#Cc2cc(F)cc(C#N)c2)n1 [Compound 7i] | potently decreased IP1 levels from baseline; also recorded: dose-dependent inverse agonism | no corresponding loss of locomotor activity | dose-dependently increased | dose-dependently increased | dose-dependently increased | dose-dependently increased | loss of anxiolytic effects | 0.3 | – | –
– | – | N#Cc1cc(F)cc(C#Cc2cccc(C#N)n2)c1 [Compound 7j] | potently decreased IP1 levels from baseline; also recorded: dose-dependent inverse agonism | depression in overall activity | dose-dependently increased | dose-dependently increased | dose-dependently increased | dose-dependently increased | loss of anxiolytic effects | 0.1 to 0.3 | – | –
– | – | N[C@@H](Cn1oc(=O)[nH]c1=O)C(=O)O [QA, quisqualic acid] | – | – | – | – | – | – | – | – | – | dose-dependently increased IP1 levels; also recorded: increased IP1 accumulation
